# Source: ChEMBL document CHEMBL3616442, “Unconventional Knoevenagel-type indoles: Synthesis and cell-based studies for the identification of pro-apoptotic agents” (Eur J Med Chem, 2015)
# What was measured:
# MT4 = test: Antiproliferative activity against human MT4 cells after 96 hrs by MTT assay; assay type: functional, cell-based; settings: MT4, 96 h
# Method in brief: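 Exponentially growing MT-4 cells (CD4+ human T-cells carrying integrated HTLV-1 genome), seeded at 1×10^5 cells/mL in RPMI-1640 with 10% FCS and antibiotics. Serial dilutions of compound (DMSO stock 100 mM, diluted in medium), 37 °C, 5% CO₂, 96 h. Viability read by MTT. 50% inhibition versus untreated controls by linear regression. Mean ± SD of three independent determinations.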
# CCRF-CEM = test: Growth inhibition of human CCRF-CEM cells after 48 hrs by sulforhodamine B assay; assay type: functional
# Method in brief: (§1)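 NCI 60-cell-line screen. Compounds tested at five 10-fold dilutions from 10^-4 to 10^-8 M. Cells exposed for the last 48 h of a 72 h incubation, growth estimated by sulforhodamine B protein assay. GI50 is the concentration giving 50% growth inhibition. Values beyond the tested range are expressed as greater or lesser than the extreme concentration.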
# HL-60(TB) = test: Growth inhibition of human HL-60(TB) cells after 48 hrs by sulforhodamine B assay; assay type: functional; settings: HL-60, 48 h
# Method in brief: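 NCI 60-cell-line screen, HL-60(TB) included. Compound given at five 10-fold dilutions from 10^-4 to 10^-8 M. Cells exposed for the last 48 h of a 72 h incubation. Growth or viability estimated by sulforhodamine B protein assay. GI50 is the concentration giving 50% growth inhibition. Values outside the tested range are reported as greater or less than the highest or lowest concentration.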
# K562 = test: Growth inhibition of human K562 cells after 48 hrs by sulforhodamine B assay; assay type: functional; settings: K562, 48 h; method in brief: as §1
# [1] = Growth inhibition of human MOLT4 cells after 48 hrs by sulforhodamine B assay; assay type: functional; settings: MOLT-4, 48 h; method in brief: as §1
# [2] = Growth inhibition of human RPMI8226 cells after 48 hrs by sulforhodamine B assay; assay type: functional; settings: RPMI-8226, 48 h
# A549 = test: Growth inhibition of human A549 cells after 48 hrs by sulforhodamine B assay; assay type: functional; settings: A549, 48 h; method in brief: as §1
# [3] = Growth inhibition of human EKVX cells after 48 hrs by sulforhodamine B assay; assay type: functional; method in brief: as §1
# HOP-62 = test: Growth inhibition of human HOP62 cells after 48 hrs by sulforhodamine B assay; assay type: functional; settings: HOP-62, 48 h; method in brief: as §1
# [4] = Growth inhibition of human HOP92 cells after 48 hrs by sulforhodamine B assay; assay type: functional; settings: HOP-92, 48 h; method in brief: as §1
# NCI-H226 = test: Growth inhibition of human NCI-H226 cells after 48 hrs by sulforhodamine B assay; assay type: functional; settings: NCI-H226, 48 h; method in brief: as §1
# HCT-116 = test: Growth inhibition of human HCT116 cells after 48 hrs by sulforhodamine B assay; assay type: functional; settings: HCT-116, 48 h; method in brief: as §1
# HCT-15 = test: Growth inhibition of human HCT15 cells after 48 hrs by sulforhodamine B assay; assay type: functional; settings: HCT-15, 48 h; method in brief: as §1
# KM12 = test: Growth inhibition of human KM12 cells after 48 hrs by sulforhodamine B assay; assay type: functional; settings: KM12, 48 h; method in brief: as §1
# [5] = Growth inhibition of human SF295 cells after 48 hrs by sulforhodamine B assay; assay type: functional; settings: SF-295, 48 h
# [6] = Growth inhibition of human SF539 cells after 48 hrs by sulforhodamine B assay; assay type: functional; settings: SF-539, 48 h
# SNB-19 = test: Growth inhibition of human SNB19 cells after 48 hrs by sulforhodamine B assay; assay type: functional; settings: SNB-19, 48 h
# U-251 = test: Growth inhibition of human U251 cells after 48 hrs by sulforhodamine B assay; assay type: functional; settings: U-251, 48 h
# [7] = Growth inhibition of human LOXIMVI cells after 48 hrs by sulforhodamine B assay; assay type: functional; settings: LOX IMVI; method in brief: as §1
# Malme-3M = test: Growth inhibition of human MALME-3M cells after 48 hrs by sulforhodamine B assay; assay type: functional; method in brief: as §1
# M14 = test: Growth inhibition of human M14 cells after 48 hrs by sulforhodamine B assay; assay type: functional; settings: M14, 48 h; method in brief: as §1
# SK-MEL-2 = test: Growth inhibition of human SK-MEL-2 cells after 48 hrs by sulforhodamine B assay; assay type: functional; settings: SK-MEL-2, 48 h
# SK-MEL-5 = test: Growth inhibition of human SK-MEL-5 cells after 48 hrs by sulforhodamine B assay; assay type: functional; settings: SK-MEL-5, 48 h
# UACC-257 = test: Growth inhibition of human UACC257 cells after 48 hrs by sulforhodamine B assay; assay type: functional; settings: UACC-257, 48 h
# UACC-62 = test: Growth inhibition of human UACC62 cells after 48 hrs by sulforhodamine B assay; assay type: functional; settings: UACC-62, 48 h
# OVCAR-3 = test: Growth inhibition of human OVCAR3 cells after 48 hrs by sulforhodamine B assay; assay type: functional; settings: OVCAR-3, 48 h; method in brief: as §1
# OVCAR-4 = test: Growth inhibition of human OVCAR4 cells after 48 hrs by sulforhodamine B assay; assay type: functional; settings: OVCAR-4, 48 h; method in brief: as §1
# OVCAR-5 = test: Growth inhibition of human OVCAR5 cells after 48 hrs by sulforhodamine B assay; assay type: functional; settings: OVCAR-5, 48 h
# [8] = Growth inhibition of human NCI-ADR-RES cells after 48 hrs by sulforhodamine B assay; assay type: functional; method in brief: as §1
# SK-OV-3 = test: Growth inhibition of human SKOV3 cells after 48 hrs by sulforhodamine B assay; assay type: functional; settings: SK-OV-3, 48 h
# 786-0 = test: Growth inhibition of human 786-0 cells after 48 hrs by sulforhodamine B assay; assay type: functional; settings: 786-0, 48 h; method in brief: as §1
# ACHN = test: Growth inhibition of human ACHN cells after 48 hrs by sulforhodamine B assay; assay type: functional; method in brief: as §1
# CAKI-1 = test: Growth inhibition of human CAKI-1 cells after 48 hrs by sulforhodamine B assay; assay type: functional; settings: CAKI-1, 48 h; method in brief: as §1
# [9] = Growth inhibition of human RXF393 cells after 48 hrs by sulforhodamine B assay; assay type: functional; settings: RXF 393, 48 h
# SN12C = test: Growth inhibition of human SN12C cells after 48 hrs by sulforhodamine B assay; assay type: functional
# TK-10 = test: Growth inhibition of human TK10 cells after 48 hrs by sulforhodamine B assay; assay type: functional; settings: TK-10, 48 h
# UO-31 = test: Growth inhibition of human UO31 cells after 48 hrs by sulforhodamine B assay; assay type: functional; settings: UO-31, 48 h
# PC-3 = test: Growth inhibition of human PC3 cells after 48 hrs by sulforhodamine B assay; assay type: functional; settings: PC-3, 48 h
# DU-145 = test: Growth inhibition of human DU145 cells after 48 hrs by sulforhodamine B assay; assay type: functional; settings: DU-145, 48 h; method in brief: as §1
# MCF7 = test: Growth inhibition of human MCF7 cells after 48 hrs by sulforhodamine B assay; assay type: functional; settings: MCF7, 48 h; method in brief: as §1
# [10] = Growth inhibition of human BT549 cells after 48 hrs by sulforhodamine B assay; assay type: functional; settings: BT-549, 48 h; method in brief: as §1
# T47D = test: Growth inhibition of human T47D cells after 48 hrs by sulforhodamine B assay; assay type: functional
# MDA-MB-468 = test: Growth inhibition of human MDA-MB-468 cells after 48 hrs by sulforhodamine B assay; assay type: functional; settings: MDA-MB-468, 48 h; method in brief: as §1
smiles,measurement,setting,value
N#CC(C#N)=Cc1c(-c2ccccc2)[nH]c2ccccc12,EC50,MT4,0.4 µM
same,GI50,CCRF-CEM,2.4 µM
same,GI50,HL-60(TB),1.8 µM
same,GI50,K562,0.478 µM
same,GI50,[1],43.2 µM
same,GI50,[2],0.582 µM
same,GI50,A549,4.6 µM
same,GI50,[3],5.8 µM
same,GI50,HOP-62,11.3 µM
same,GI50,[4],7.7 µM
same,GI50,NCI-H226,4.1 µM
same,GI50,HCT-116,2.3 µM
same,GI50,HCT-15,0.971 µM
same,GI50,KM12,0.684 µM
same,GI50,[5],1.6 µM
same,GI50,[6],2.1 µM
same,GI50,SNB-19,5.7 µM
same,GI50,U-251,1.2 µM
same,GI50,[7],3.3 µM
same,GI50,Malme-3M,26 µM
same,GI50,M14,1.9 µM
same,GI50,SK-MEL-2,27.6 µM
same,GI50,SK-MEL-5,1.1 µM
same,GI50,UACC-257,28.1 µM
same,GI50,UACC-62,2.6 µM
same,GI50,OVCAR-3,1.8 µM
same,GI50,OVCAR-4,5.2 µM
same,GI50,OVCAR-5,19.7 µM
same,GI50,[8],0.826 µM
same,GI50,SK-OV-3,6 µM
same,GI50,786-0,8.6 µM
same,GI50,ACHN,7.3 µM
same,GI50,CAKI-1,6.1 µM
same,GI50,[9],3.3 µM
same,GI50,SN12C,6.8 µM
same,GI50,TK-10,5.3 µM
same,GI50,UO-31,11.1 µM
same,GI50,PC-3,3 µM
same,GI50,DU-145,3.3 µM
same,GI50,MCF7,1.1 µM
same,GI50,[10],9.4 µM
same,GI50,T47D,4.6 µM
same,GI50,MDA-MB-468,1 µM
